For three compounds, Activity and EC50 results are on record in ChEMBL document CHEMBL1240360, “TMC278, a next-generation nonnucleoside reverse transcriptase inhibitor (NNRTI), active against wild-type and NNRTI-resistant HIV-1” (Antimicrob Agents Chemother, 2010).

Molecules are shown by their SMILES.

For one data set, the system named is MT4. Kind of data set: Cytotoxicity against human MT4 cells by cell based assay. In outline:
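Cytotoxicity in MT4 cells from cell-based assays gave a 50% cytotoxic concentration, reported as a median with first- to third-quartile values over the stated number of experiments.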

Data set [1] relates to Human immunodeficiency virus 2. Description: Antiviral activity against Human immunodeficiency virus 2 ROD infected in human MT4 cells assessed as reduction in virus induced cytopathicity. It counts as functional, organism-based. Conditions: Human immunodeficiency virus 2, ISOLATE ROD. In outline:
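MT4 cells (1.5 × 10^5/ml) infected with HIV (MOI 0.01) were added to serial compound dilutions and incubated 5 days at 37°C in 5% CO2. Protection from virus-induced cell death was read by MTT tetrazolium colorimetry, giving an EC50 in micromolar.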
(In general: Damage to the host cells serves as the signal in cytopathic effect assays.)

For data set [2], the system named is Human immunodeficiency virus 1. Kind of data set: Antiviral activity against Human immunodeficiency virus 1 subtype D infected in human MT4 cells assessed as reduction in virus induced cytopathicity. It is filed as functional, organism-based. In outline: (§1)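 Recombinant viruses were made by recombining patient-derived HIV-1 RT-PR sequences into an RT-PR-deleted HXB2 proviral clone transfected into MT4 cells. Subtype was assigned from PR/RT sequence by Smith-Waterman alignment to HXB2. MT4 cells (1.5 × 10^5/ml) were infected at MOI 0.01 with serially diluted compound for 5 days at 37°C. Viability was read by MTT and EC50 derived.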

Data set [3] relates to Human immunodeficiency virus 1. Kind of data set: Antiviral activity against Human immunodeficiency virus 1 subtype (H) infected in human MT4 cells assessed as reduction in virus induced cytopathicity. It counts as functional, organism-based. In outline: as §1
In data set [4] the test system is Human immunodeficiency virus 1. Kind of data set: Antiviral activity against Human immunodeficiency virus 1 subtype C infected in human MT4 cells assessed as reduction in virus induced cytopathicity. It is filed as functional, organism-based. In outline: as §1
The subject of data set [5] is Human immunodeficiency virus 1. Kind of data set: Antiviral activity against Human immunodeficiency virus 1 subtype O isolate BCF03 infected in human PBMC cells by cell based assay. Conditions: Human immunodeficiency virus 1, subtype O isolate BCF03, PBMC.
The subject of data set [6] is Human immunodeficiency virus 1. Description: Antiviral activity against Human immunodeficiency virus 1 subtype C isolate 92BR025 infected in human PBMC cells by cell based assay. The settings on record: Human immunodeficiency virus 1, subtype C isolate 92BR025, PBMC.
In data set [7] the test system is Human immunodeficiency virus 1. Kind of data set: Antiviral activity against Human immunodeficiency virus 1 subtype B isolate 93BR021 infected in human PBMC cells by cell based assay. The settings on record: Human immunodeficiency virus 1, subtype B isolate 93BR021, PBMC.
Data set [8] has as its system Human immunodeficiency virus 1. Description: Antiviral activity against Human immunodeficiency virus 1 subtype G isolate RU132 infected in human PBMC cells by cell based assay. Conditions: Human immunodeficiency virus 1, subtype G isolate RU132, PBMC.
Data set [9] has as its system Human immunodeficiency virus 1. Kind of data set: Antiviral activity against Human immunodeficiency virus 1 subtype B isolate WEJO infected in human PBMC cells by cell based assay.
The test system of data set [10] is Human immunodeficiency virus 1. Kind of data set: Antiviral activity against Human immunodeficiency virus 1 subtype F isolate 93BR029 infected in human PBMC cells by cell based assay. Conditions: Human immunodeficiency virus 1, subtype F isolate 93BR029, PBMC.
In data set [11] the test system is Human immunodeficiency virus 1. Kind of data set: Antiviral activity against Human immunodeficiency virus 1 3B infected in human MT4 cells assessed as reduction in virus induced cytopathicity. It is filed as functional, organism-based. In outline: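 MT4 cells (1.5 × 10^5/ml) infected with HIV-1 IIIB at MOI 0.01 and added to serially diluted compound. Cultures incubated 5 days at 37°C under 5% CO2. Cell viability, as protection from virus-induced killing, read by MTT tetrazolium colorimetry. EC50 reported as median with first to third quartiles over n experiments.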

Data set [12] deals with Human immunodeficiency virus 1. Kind of data set: Antiviral activity against Human immunodeficiency virus 1 subtype E isolate CMU08 infected in human PBMC cells by cell based assay. Conditions: Human immunodeficiency virus 1, subtype E isolate CMU08, PBMC.
Data set [13] deals with Human immunodeficiency virus 1. Description: Antiviral activity against Human immunodeficiency virus 1 subtype C isolate 93IN101 infected in human PBMC cells by cell based assay. Conditions: Human immunodeficiency virus 1, subtype C isolate 93IN101, PBMC.
Data set [14] relates to Human immunodeficiency virus 1. Description: Antiviral activity against Human immunodeficiency virus 1 subtype AE infected in human MT4 cells assessed as reduction in virus induced cytopathicity. It counts as functional, organism-based. In outline: as §1
The test system of data set [15] is Human immunodeficiency virus 1. Kind of data set: Antiviral activity against Human immunodeficiency virus 1 subtype G isolate JV1083 infected in human PBMC cells by cell based assay. The settings on record: Human immunodeficiency virus 1, subtype G isolate JV1083, PBMC.
For data set [16], the system named is Human immunodeficiency virus 1. Kind of data set: Antiviral activity against Human immunodeficiency virus 1 subtype G isolate G3 infected in human PBMC cells by cell based assay. The settings on record: Human immunodeficiency virus 1, subtype G isolate G3, PBMC.
The test system of data set [17] is Human immunodeficiency virus 1. Kind of data set: Antiviral activity against Human immunodeficiency virus 1 subtype O misolate BCF01 infected in human PBMC cells by cell based assay. Conditions: Human immunodeficiency virus 1, subtype O isolate BCF01, PBMC.
For data set [18], the system named is Human immunodeficiency virus 1. Kind of data set: Antiviral activity against Human immunodeficiency virus 1 subtype F isolate 93BR019 infected in human PBMC cells by cell based assay. Conditions: Human immunodeficiency virus 1, subtype F isolate 93BR019, PBMC.
For data set [19], the system named is Human immunodeficiency virus 1. Kind of data set: Antiviral activity against Human immunodeficiency virus 1 subtype F1 infected in human MT4 cells assessed as reduction in virus induced cytopathicity. The settings on record: Human immunodeficiency virus 1, subtype F1, MT4. It counts as functional, organism-based. In outline: as §1
Data set [20] relates to Human immunodeficiency virus 1. Description: Antiviral activity against Human immunodeficiency virus 1 subtype A isolate 92UG029 infected in human PBMC cells by cell based assay. The settings on record: Human immunodeficiency virus 1, subtype A isolate 92UG029, PBMC.
The subject of data set [21] is Human immunodeficiency virus 1. Description: Antiviral activity against Human immunodeficiency virus 1 subtype E isolate 93TH073 infected in human PBMC cells by cell based assay. The settings on record: Human immunodeficiency virus 1, subtype E 93TH073, PBMC.
For data set [22], the system named is Human immunodeficiency virus 1. Kind of data set: Antiviral activity against Human immunodeficiency virus 1 subtype D isolate 92UG024 infected in human PBMC cells by cell based assay. Conditions: Human immunodeficiency virus 1, subtype D 92UG024, PBMC.
Data set [23] concerns Human immunodeficiency virus 1. Kind of data set: Antiviral activity against Human immunodeficiency virus 1 subtype E isolate 92TH006 infected in human PBMC cells by cell based assay. The settings on record: Human immunodeficiency virus 1, subtype E 92TH006, PBMC.
The test system of data set [24] is Human immunodeficiency virus 1. Description: Antiviral activity against Human immunodeficiency virus 1 subtype O isolate BCF02 infected in human PBMC cells by cell based assay. The settings on record: Human immunodeficiency virus 1, subtype O isolate BCF02, PBMC.
Data set [25] deals with Human immunodeficiency virus 1. Description: Antiviral activity against Human immunodeficiency virus 1 subtype D isolate 92UG001 infected in human PBMC cells by cell based assay. The settings on record: Human immunodeficiency virus 1, subtype D isolate 92UG001, PBMC.
For data set [26], the system named is Human immunodeficiency virus 1. Kind of data set: Antiviral activity against Human immunodeficiency virus 1 subtype A1 infected in human MT4 cells assessed as reduction in virus induced cytopathicity. It counts as functional, organism-based. The settings on record: Human immunodeficiency virus 1, subtype A1, MT4. In outline:
as §1

Data set [27] concerns Human immunodeficiency virus 1. Description: Antiviral activity against Human immunodeficiency virus 1 subtype B isolate JR-CSF infected in human PBMC cells by cell based assay.
Data set [28] has as its system Human immunodeficiency virus 1. Kind of data set: Antiviral activity against Human immunodeficiency virus 1 subtype G infected in human MT4 cells assessed as reduction in virus induced cytopathicity. It is filed as functional, organism-based. In outline: as §1
For data set [29], the system named is Human immunodeficiency virus 1. Description: Antiviral activity against Human immunodeficiency virus 1 subtype C isolate 93MW959 infected in human PBMC cells by cell based assay. The settings on record: Human immunodeficiency virus 1, subtype C isolate 93MW959, PBMC.
Data set [30] concerns Human immunodeficiency virus 1. Kind of data set: Antiviral activity against Human immunodeficiency virus 1 subtype D isolate 92UG035 infected in human PBMC cells by cell based assay. The settings on record: Human immunodeficiency virus 1, subtype D 92UG035, PBMC.
The subject of data set [31] is Human immunodeficiency virus 1. Description: Antiviral activity against Human immunodeficiency virus 1 subtype AG infected in human MT4 cells assessed as reduction in virus induced cytopathicity. It counts as functional, organism-based. In outline:
as §1

The test system of data set [32] is Human immunodeficiency virus 1. Description: Antiviral activity against Human immunodeficiency virus 1 subtype BG infected in human MT4 cells assessed as reduction in virus induced cytopathicity. It counts as functional, organism-based. In outline: as §1
Data set [33] deals with Human immunodeficiency virus 1. Description: Antiviral activity against Human immunodeficiency virus 1 subtype A isolate 92RW020 infected in human PBMC cells by cell based assay. The settings on record: Human immunodeficiency virus 1, subtype A isolate 92RW020, PBMC.
For data set [34], the system named is Human immunodeficiency virus 1. Description: Antiviral activity against Human immunodeficiency virus 1 subtype A isolate 92UG037 infected in human PBMC cells by cell based assay. The settings on record: Human immunodeficiency virus 1, subtype A isolate 92UG037, PBMC.
Data set [35] has as its system Human immunodeficiency virus 1. Description: Antiviral activity against Human immunodeficiency virus 1 subtype F isolate 93BR020 infected in human PBMC cells by cell based assay. The settings on record: Human immunodeficiency virus 1, subtype F isolate 93BR020, PBMC.

For `O=C1Nc2ccc(Cl)cc2[C@@](C#CC2CC2)(C(F)(F)F)O1` [EFAVIRENZ], in the data set with MT4, the Activity came out at 40.02 µM. In data set [1], the half-maximal effective concentration (EC50) (in general, the concentration giving half of the maximal effect) came to 24.8 µM.

Take `Cc1cc(C#N)cc(C)c1Oc1nc(Nc2ccc(C#N)cc2)nc(N)c1Br` [ETRAVIRINE]: the EC50 in data set [2] turned out to be 1.13 nM; in [3], 0.51 nM; in data set [4], 0.52 nM; in [5] it was 149 nM; in data set [6], 1.7 nM; in [7], 1.35 nM. Further, the half-maximal effective concentration (EC50) in data set [8] was 1.7 nM; in data set [9] it was 0.43 nM; in data set [10], 1.06 nM; in data set [11], 2.73 nM; in data set [12], 3.47 nM; in [13] it was 2.72 nM. For the same compound, the EC50 in data set [14] turned out to be 0.65 nM; in [15] it was 1.45 nM; in data set [16], 0.66 nM; in [17], 16.4 nM; in data set [18], 0.46 nM; in [19], 0.35 nM. For the same compound, the concentration for a half-maximal effect (EC50) came out at 1.45 nM in [20]; 0.21 nM in [21]; 3.18 nM in [22]; 0.5 nM in data set [23]; 52.8 nM in data set [24]; 0.9 nM in data set [25]. In addition, the concentration giving a half-maximal response (EC50) was determined as 1.39 nM in data set [26]; 1.02 nM in [27]; 0.24 nM in data set [28]; 1.01 nM in data set [29]; 5.67 µM in data set [1]; 0.44 nM in [30]. In addition, the EC50 worked out at 0.46 nM in data set [31]; 0.67 nM in data set [32]; 0.48 nM in data set [33]; 1.42 nM in data set [34]; 1.08 nM in data set [35]. In the data set on MT4, this compound registered an Activity of over 64 µM.

Regarding `Cc1ccnc2c1NC(=O)c1cccnc1N2C1CC1` [NEVIRAPINE], the EC50 in [2] is 24.2 nM; in data set [3] it was 34.1 nM; in [4] it was under 4.88 nM; in data set [11] it was 34.1 nM; in data set [14], 8.94 nM; in data set [19] it was 14.9 nM. Further, the half-maximal effective concentration (EC50) in data set [26] is 9.32 nM; in data set [28], 24.6 nM; in data set [1], over 31.2 µM; in data set [31], 14.4 nM; in data set [32], 26 nM. The same compound showed an Activity with MT4 of over 32 µM.
